This note sets out measurements from ChEMBL document CHEMBL1177725, “6-(3,4-dichlorophenyl)-1-[(methyloxy)methyl]-3-azabicyclo[4.1.0]heptane: a new potent and selective triple reuptake inhibitor” (J Med Chem, 2010).

The target in one data set is Cytochrome P450 3A4 (Homo sapiens, UniProt P08684). Briefly: Inhibition of human CYP3A4 after 10 mins. The class given is ADME. The gist of the method:
(§1)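 Recombinant human CYP bactosomes (0.1 mg/mL) were pre-incubated 10 min at 37 °C in 50 mM phosphate pH 7.4 with compound (0.1–10 μM) and a fluorogenic substrate. Substrates: ethoxyresorufin 0.5 μM (1A2), FCA 50 μM (2C9), BMC 10 μM (2C19), MMC 10 μM (2D6), DEF 1 μM or 7-BQ 25 μM (3A4). Adding an NADPH-regenerating system started the reaction, and metabolite fluorescence was read over 10 min. The IC50 came from rate as percent of control; miconazole served as positive control, with triplicates.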

The next data set concerns the target T1, Cytochrome P450 1A2 (Homo sapiens, UniProt P05177).
T1 sequence (P05177 whole entry): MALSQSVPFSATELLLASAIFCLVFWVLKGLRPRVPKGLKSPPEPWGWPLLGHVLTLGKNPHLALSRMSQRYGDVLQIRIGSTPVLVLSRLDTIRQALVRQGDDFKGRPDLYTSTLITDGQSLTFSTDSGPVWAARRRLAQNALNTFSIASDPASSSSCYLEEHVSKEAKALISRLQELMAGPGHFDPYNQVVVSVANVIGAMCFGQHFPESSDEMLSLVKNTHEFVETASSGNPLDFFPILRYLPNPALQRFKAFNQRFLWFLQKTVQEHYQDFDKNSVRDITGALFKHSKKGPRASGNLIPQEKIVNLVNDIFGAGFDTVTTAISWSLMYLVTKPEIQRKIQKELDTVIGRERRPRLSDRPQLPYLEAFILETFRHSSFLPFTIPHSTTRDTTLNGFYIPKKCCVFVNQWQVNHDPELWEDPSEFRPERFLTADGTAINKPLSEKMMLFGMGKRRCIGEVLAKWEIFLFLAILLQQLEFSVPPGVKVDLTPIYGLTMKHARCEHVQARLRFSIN
The data set can be described thus: Inhibition of human CYP1A2 after 10 mins. It is filed as ADME. The gist of the method: as §1

In the next data set the target is Cytochrome P450 2C9 (Homo sapiens, UniProt P11712). Briefly: Inhibition of human CYP2C9 after 10 mins. It is filed as ADME. A digest of the protocol: as §1
Sequence of Cytochrome P450 2C9 (P11712 whole entry): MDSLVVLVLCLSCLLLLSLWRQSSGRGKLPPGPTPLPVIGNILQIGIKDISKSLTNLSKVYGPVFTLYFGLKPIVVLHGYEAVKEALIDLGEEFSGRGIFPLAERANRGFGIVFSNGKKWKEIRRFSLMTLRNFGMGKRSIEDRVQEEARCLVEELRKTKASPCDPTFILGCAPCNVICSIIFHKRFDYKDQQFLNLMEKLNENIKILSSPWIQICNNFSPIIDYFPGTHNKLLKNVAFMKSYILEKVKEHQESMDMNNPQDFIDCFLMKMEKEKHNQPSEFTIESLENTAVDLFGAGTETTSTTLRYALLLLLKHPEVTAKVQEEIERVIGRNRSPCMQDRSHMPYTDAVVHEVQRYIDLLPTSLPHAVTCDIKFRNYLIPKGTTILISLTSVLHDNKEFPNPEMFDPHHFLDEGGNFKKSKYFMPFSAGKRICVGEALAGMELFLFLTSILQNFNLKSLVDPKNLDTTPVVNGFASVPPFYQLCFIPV
In data set [1] the target is Sodium-dependent dopamine transporter (Homo sapiens, UniProt Q01959). Briefly: Displacement of [N-methyl-3H]WIN-35428 from human recombinant DAT expressed in pig LLCPK cells after 2 hrs by liquid scintillation counting. The class given is cell-based.
Sequence of Sodium-dependent dopamine transporter (Q01959 whole entry): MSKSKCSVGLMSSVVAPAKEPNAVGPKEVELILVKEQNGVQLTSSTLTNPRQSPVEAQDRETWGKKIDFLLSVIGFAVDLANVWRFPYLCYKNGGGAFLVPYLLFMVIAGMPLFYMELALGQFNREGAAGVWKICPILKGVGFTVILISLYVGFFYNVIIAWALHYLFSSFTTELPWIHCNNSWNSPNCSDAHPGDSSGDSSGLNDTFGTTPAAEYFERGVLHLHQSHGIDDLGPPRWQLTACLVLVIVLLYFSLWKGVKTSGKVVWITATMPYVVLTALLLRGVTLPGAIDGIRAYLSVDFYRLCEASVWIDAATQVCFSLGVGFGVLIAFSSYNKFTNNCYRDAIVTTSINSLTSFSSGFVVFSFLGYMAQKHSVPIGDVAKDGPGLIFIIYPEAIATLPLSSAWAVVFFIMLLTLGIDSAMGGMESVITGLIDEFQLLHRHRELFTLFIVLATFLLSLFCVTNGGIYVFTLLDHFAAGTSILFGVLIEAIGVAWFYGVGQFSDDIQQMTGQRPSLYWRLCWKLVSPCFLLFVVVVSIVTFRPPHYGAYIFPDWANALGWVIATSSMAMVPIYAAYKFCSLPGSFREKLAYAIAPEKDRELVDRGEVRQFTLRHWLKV
The target in another data set is Cytochrome P450 2C19 (Homo sapiens, UniProt P33261). The data set can be described thus: Inhibition of human CYP2C19 after 10 mins. It is filed as ADME. A digest of the protocol:
as §1

Data set [2] addresses Sodium-dependent serotonin transporter (Homo sapiens, UniProt P31645). Briefly: Displacement of [N-methyl-3H]citalopram from human recombinant SERT expressed in pig LLCPK cells after 2 hrs by liquid scintillation counting. The class given is cell-based.
The target in the next data set is Cytochrome P450 2D6 (Homo sapiens, UniProt P10635). The data set can be described thus: Inhibition of human CYP2D6 after 10 mins. The class given is ADME. A digest of the protocol: as §1
Sequence of Cytochrome P450 2D6 (P10635 whole entry): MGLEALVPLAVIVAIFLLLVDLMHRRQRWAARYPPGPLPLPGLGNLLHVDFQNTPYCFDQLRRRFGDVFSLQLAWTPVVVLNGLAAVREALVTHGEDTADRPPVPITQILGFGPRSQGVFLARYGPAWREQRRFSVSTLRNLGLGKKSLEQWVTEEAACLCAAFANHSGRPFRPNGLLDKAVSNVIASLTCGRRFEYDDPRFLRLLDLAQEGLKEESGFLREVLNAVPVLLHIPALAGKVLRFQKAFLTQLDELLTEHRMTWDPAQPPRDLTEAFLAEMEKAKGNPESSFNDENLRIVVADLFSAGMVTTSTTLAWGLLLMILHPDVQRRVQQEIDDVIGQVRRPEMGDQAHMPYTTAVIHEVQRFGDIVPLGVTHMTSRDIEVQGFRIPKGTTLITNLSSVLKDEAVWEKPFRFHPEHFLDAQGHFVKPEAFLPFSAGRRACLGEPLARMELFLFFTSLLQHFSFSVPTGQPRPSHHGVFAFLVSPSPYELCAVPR
Data set [3] has as its target Sodium-dependent noradrenaline transporter (Homo sapiens, UniProt P23975). Briefly: Displacement of [N-methyl-3H]nisoxetine from human recombinant NET expressed in pig LLCPK cells after 2 hrs by liquid scintillation counting. The class given is cell-based.
The test system of data set [4] is Liver microsomes. Briefly: Intrinsic clearance in rat liver microsomes assessed per gram of protein at 0.5 uM after 30 mins. The class given is ADME, Microsome. The following applies: 0.5 h. The gist of the method: (§2)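 Compound at 0.5 μM with liver microsomes (0.5 mg protein/mL) in 50 mM phosphate pH 7.4 at 37 °C, started with NADPH. Samples at 0, 3, 6, 9, 15 and 30 min were quenched in acetonitrile and analysed by HPLC-MS/MS. Cli came from the first-order elimination constant, scaled assuming 52.5 mg microsomal protein/g.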
(In general: Microsomes from liver hold many membrane-bound enzymes, among them those of drug oxidation.)

The subject of data set [5] is Liver microsomes. The data set can be described thus: Intrinsic clearance in human liver microsomes assessed per gram of protein at 0.5 uM after 30 mins. The class given is ADME, Microsome. The following applies: 0.5 h. The gist of the method: as §2
The test system of a further data set is Mus musculus. Briefly: Potentiation of 5-hydroxytryptophan-induced stereotypic behavior in mouse at 10 mg/kg, po administered 2 hrs before 5-hydroxytryptophan challenge measured for 30 mins. The class given is functional, organism-based. Also noted: dose 10 mg/kg. The gist of the method:
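Mice were dosed orally at 3, 10 or 30 mg/kg 120 min before an ip injection of 5-HTP (100 mg/kg). Each mouse was then placed alone in a perspex box, and 5-HTP-induced stereotyped behaviour was assessed.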

The source made the active and inactive calls. No cut-off for these calls is given here.

Sequence of Sodium-dependent noradrenaline transporter (P23975 whole entry): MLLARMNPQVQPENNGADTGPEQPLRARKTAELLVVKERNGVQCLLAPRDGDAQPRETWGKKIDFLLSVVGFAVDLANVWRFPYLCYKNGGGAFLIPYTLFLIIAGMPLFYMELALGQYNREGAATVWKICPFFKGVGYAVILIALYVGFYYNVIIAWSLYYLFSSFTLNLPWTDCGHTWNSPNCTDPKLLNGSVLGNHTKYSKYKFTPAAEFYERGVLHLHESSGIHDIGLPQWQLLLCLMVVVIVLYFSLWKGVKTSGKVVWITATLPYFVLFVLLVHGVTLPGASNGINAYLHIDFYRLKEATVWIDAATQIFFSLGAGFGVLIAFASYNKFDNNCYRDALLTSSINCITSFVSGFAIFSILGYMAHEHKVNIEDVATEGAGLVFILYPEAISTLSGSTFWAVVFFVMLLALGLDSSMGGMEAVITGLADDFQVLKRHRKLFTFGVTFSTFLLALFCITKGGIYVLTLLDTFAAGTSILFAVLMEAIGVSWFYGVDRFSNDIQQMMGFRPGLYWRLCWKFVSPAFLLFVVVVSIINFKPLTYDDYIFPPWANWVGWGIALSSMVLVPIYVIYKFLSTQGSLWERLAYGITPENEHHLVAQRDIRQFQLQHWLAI
Sequence of Cytochrome P450 2C19 (P33261 whole entry): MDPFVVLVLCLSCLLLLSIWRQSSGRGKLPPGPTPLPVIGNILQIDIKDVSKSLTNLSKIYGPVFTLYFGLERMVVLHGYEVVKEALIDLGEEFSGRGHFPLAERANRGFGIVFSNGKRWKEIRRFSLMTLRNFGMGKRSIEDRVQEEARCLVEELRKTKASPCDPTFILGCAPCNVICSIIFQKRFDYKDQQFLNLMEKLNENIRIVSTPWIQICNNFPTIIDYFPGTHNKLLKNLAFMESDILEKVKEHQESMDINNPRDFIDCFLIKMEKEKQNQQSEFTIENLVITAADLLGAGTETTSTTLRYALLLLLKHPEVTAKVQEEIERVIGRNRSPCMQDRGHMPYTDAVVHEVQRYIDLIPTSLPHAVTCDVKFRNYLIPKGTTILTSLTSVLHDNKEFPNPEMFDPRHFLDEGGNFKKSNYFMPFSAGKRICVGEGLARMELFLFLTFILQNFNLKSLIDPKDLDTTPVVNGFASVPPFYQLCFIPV
Sequence of Cytochrome P450 3A4 (P08684 whole entry): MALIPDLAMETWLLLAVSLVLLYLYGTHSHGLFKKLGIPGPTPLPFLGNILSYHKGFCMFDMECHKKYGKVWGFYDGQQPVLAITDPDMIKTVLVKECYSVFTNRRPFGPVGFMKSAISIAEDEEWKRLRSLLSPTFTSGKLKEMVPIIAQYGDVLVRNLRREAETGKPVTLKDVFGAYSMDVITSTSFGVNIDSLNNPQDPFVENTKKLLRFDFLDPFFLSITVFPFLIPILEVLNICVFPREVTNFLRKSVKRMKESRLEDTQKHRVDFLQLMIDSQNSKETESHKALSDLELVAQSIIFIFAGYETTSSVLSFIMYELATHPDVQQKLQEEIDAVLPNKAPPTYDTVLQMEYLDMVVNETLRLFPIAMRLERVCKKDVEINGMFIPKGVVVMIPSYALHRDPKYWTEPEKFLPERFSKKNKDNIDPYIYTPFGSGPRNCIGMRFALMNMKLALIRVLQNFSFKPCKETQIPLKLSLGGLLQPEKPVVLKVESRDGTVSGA
Sequence of Sodium-dependent serotonin transporter (P31645 whole entry): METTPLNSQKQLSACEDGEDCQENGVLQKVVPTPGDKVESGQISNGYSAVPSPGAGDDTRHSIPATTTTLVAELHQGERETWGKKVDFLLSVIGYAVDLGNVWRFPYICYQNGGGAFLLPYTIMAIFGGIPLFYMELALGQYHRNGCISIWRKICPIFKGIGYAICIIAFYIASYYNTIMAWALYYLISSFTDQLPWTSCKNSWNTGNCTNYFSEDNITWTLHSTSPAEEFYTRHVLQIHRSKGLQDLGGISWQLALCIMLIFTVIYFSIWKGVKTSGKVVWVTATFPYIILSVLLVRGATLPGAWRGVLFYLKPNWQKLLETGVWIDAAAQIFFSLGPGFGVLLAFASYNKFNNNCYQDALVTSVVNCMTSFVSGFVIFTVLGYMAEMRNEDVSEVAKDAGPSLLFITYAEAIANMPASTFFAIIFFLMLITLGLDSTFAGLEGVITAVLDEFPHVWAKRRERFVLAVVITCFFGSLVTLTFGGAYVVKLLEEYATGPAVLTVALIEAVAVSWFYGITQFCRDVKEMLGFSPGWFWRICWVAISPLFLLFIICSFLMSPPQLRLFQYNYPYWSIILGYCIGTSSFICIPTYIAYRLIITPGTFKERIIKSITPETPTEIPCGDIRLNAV

The IC50 is the point on the concentration scale where inhibition reaches its midpoint. A high value points to weaker potency. As a reminder, the Ki is a dissociation constant, usually derived from enzyme kinetics or from competition with a known ligand. Regarding `COC[C@@]12CNCC[C@]1(c1ccc(Cl)c(Cl)c1)C2` (racemic) [GSK1360707], the IC50 on Cytochrome P450 3A4 is 10000 nM; at Cytochrome P450 1A2, 10000 nM; at Cytochrome P450 2C9 it was 10000 nM; on Cytochrome P450 2C19, 10000 nM; at Cytochrome P450 2D6 it was 3000 nM. Further, the results for the inhibition constant Ki in data set [1], in data set [2] and in [3] were 25.1 nM, 1.58 nM and 12.6 nM, respectively.
On to `COC[C@@]12CCNC[C@]1(c1ccc(Cl)c(Cl)c1)C2` (racemic) [RAC-1-(3,4-DICHLOROPHENYL)-6-(METHOXYMETHYL)-2-AZABICYCLO[4.1.0]HEPTANE (ENANTIOMERS)], for which the inhibition constant (Ki) in [1] is 126 nM; in [2], 31.6 nM; in data set [3], 200 nM. Moreover, the CL in the data set on Liver microsomes [4] was determined as 1.8 mL/min/g; in the data set on Liver microsomes [5] it was 1.4 mL/min/g.
As to `Clc1ccc([C@]23CNCC[C@H]2C3)cc1Cl` (racemic) [1-PHENYL-3-AZABICYCLO[4.1.0]HEPTANE (STRUCTURAL MIX)], the results for the Ki in [1], in [2] and in [3] were 79.4 nM, 126 nM and 158 nM, respectively.
The corresponding values for `Clc1ccc([C@]23CNCC[C@H]2C3)cc1Cl` (relative stereo; 5) [1-PHENYL-3-AZABICYCLO[4.1.0]HEPTANE (STRUCTURAL MIX)] are 100 nM, 251 nM and 398 nM.
With `C=CCC(OC)[C@]12CNCC[C@]1(c1ccc(Cl)c(Cl)c1)C2` (mixture of isomers; form 1) [6-(3,4-DICHLOROPHENYL)-1-[1-(METHYLOXY)-3-BUTEN-1-YL]-3-AZABICYCLO[4.1.0]HEPTANE (DIASTEREOMERIC MIX)], the IC50 against Cytochrome P450 3A4, on Cytochrome P450 1A2, at Cytochrome P450 2C9, on Cytochrome P450 2C19 and on Cytochrome P450 2D6 was 3000 nM throughout. Besides, the Ki in data set [1] was 1.26 nM; in data set [2] it was 0.126 nM; in [3], 1 nM.
On to `Clc1ccc([C@]23CCNC[C@@]2(COCC2CC2)C3)cc1Cl` (racemic) [1-((CYCLOPROPYLMETHOXY)METHYL)-6-(3,4-DICHLOROPHENYL)-3-AZABICYCLO[4.1.0]HEPTANE (ENANTIOMERIC MIX)], for which the Ki was 12.6 nM in data set [1], 1.26 nM in data set [2] and 50.1 nM in data set [3].
Take `COC[C@@]12CNCC[C@]1(c1ccc(C(F)(F)F)c(Cl)c1)C2` (racemic): the Ki in data set [1] is 1580 nM; in [2], 15.8 nM; in data set [3] it was 126 nM.
As to `COC[C@@]12CNC[C@H](OC)[C@]1(c1ccc(Cl)c(Cl)c1)C2` (racemic), the Ki in [1] is 501 nM; in [2], 100 nM; in data set [3], 1260 nM.
The corresponding values for `CCOC[C@@]12CNCC[C@]1(c1ccc(Cl)c(Cl)c1)C2` (relative stereo; 31) [6-(3,4-DICHLOROPHENYL)-1-[(ETHYLOXY)METHYL]-3-AZABICYCLO[4.1.0]-HEPTANE (ENANTIOMERIC MIX)] are 3.98 nM, 1 nM and 7.94 nM.
Turning to `CN(C)CCCC1(c2ccc(F)cc2)OCc2cc(C#N)ccc21` (stereo not given), in the data set with Mus musculus, the outcome was Active.
Regarding `COC[C@@H]1[C@@H]2CNCC[C@]12c1ccc(Cl)c(Cl)c1` (racemic), the inhibitory constant (Ki) is 398 nM in [1], 10 nM in data set [2] and 316 nM in [3].
As for `COC[C@@]12CNCC[C@]1(c1ccc3ccccc3c1)C2` (single isomer, unassigned; 28) [1-(METHOXYMETHYL)-6-(NAPHTHALEN-2-YL)-3-AZABICYCLO[4.1.0]HEPTANE (ENANTIOMERIC MIX)], the IC50 against Cytochrome P450 3A4, on Cytochrome P450 1A2, at Cytochrome P450 2C9, at Cytochrome P450 2C19 and at Cytochrome P450 2D6 was 8000 nM throughout. The Ki was 12.6 nM in data set [1], 0.126 nM in data set [2] and 10 nM in data set [3]. For the same compound, the figures for the CL with Liver microsomes [4] and in the data set with Liver microsomes [5] were 17 mL/min/g and 1.2 mL/min/g, respectively.
As to `COC[C@@]12CNCC[C@]1(c1ccc(Cl)c(Cl)c1)C2` (relative stereo; 18) [GSK1360707], the IC50 was 10000 nM against Cytochrome P450 3A4; 10000 nM at Cytochrome P450 1A2; 10000 nM against Cytochrome P450 2C9; 10000 nM against Cytochrome P450 2C19; 3000 nM on Cytochrome P450 2D6. Further, the results for the Ki in data set [1], in data set [2] and in data set [3] were 100 nM, 20 nM and 126 nM, respectively. The results for the CL in the data set with Liver microsomes [4] and in the data set with Liver microsomes [5] were 1.8 mL/min/g and 1.4 mL/min/g, respectively.
On to `CC#CNC(=O)[C@@]12CNCC[C@]1(c1ccc(Cl)c(Cl)c1)C2` (racemic), for which the Ki in [1] is 158 nM; in data set [2], 100 nM; in data set [3], 501 nM.
The corresponding values for `FC(F)(F)COC[C@@]12CNCC[C@]1(c1ccc(Cl)c(Cl)c1)C2` (racemic) are 39.8 nM, 6.31 nM and 79.4 nM.
`COC[C@@]12CNC[C@@H](OC)[C@]1(c1ccc(Cl)c(Cl)c1)C2` (racemic): the Ki in data set [1] is 398 nM; in data set [2], 251 nM; in data set [3], 1580 nM.
The corresponding values for `NC(=O)[C@@]12CNCC[C@]1(c1ccc(Cl)c(Cl)c1)C2` (racemic) are 251 nM, 100 nM and 794 nM.
In the case of `Clc1ccc([C@]23CCN4CC[C@]2(C4)C3)cc1Cl` (single isomer, unassigned; 49) [3-(3,4-DICHLORO-PHENYL)-6-AZA-TRICYCLO[4.2.1.0*1,3*]NONANE (STRUCTURAL MIX)], the Ki in data set [1] is 79.4 nM; in data set [2], 1.58 nM; in data set [3], 63.1 nM.
The corresponding values for `COC[C@@]12CCNC[C@]1(c1ccc(Cl)c(Cl)c1)C2` (single isomer, unassigned) [RAC-1-(3,4-DICHLOROPHENYL)-6-(METHOXYMETHYL)-2-AZABICYCLO[4.1.0]HEPTANE (ENANTIOMERS)] are 631 nM, 158 nM and 1000 nM.
The corresponding values for `COC[C@@]12CNCC[C@]1(c1ccc(Cl)cc1)C2` (racemic) are 251 nM, 15.8 nM and 200 nM.
On to `COC[C@@]12CN(C)CC[C@]1(c1ccc(Cl)c(Cl)c1)C2`, for which the Ki in [1] was 31.6 nM; in [2], 12.6 nM; in data set [3] it was 794 nM.
As for `Clc1ccc([C@]23CNCC[C@H]2C3)cc1Cl` (relative stereo; 4) [1-PHENYL-3-AZABICYCLO[4.1.0]HEPTANE (STRUCTURAL MIX)], the Ki in data set [1] is 39.8 nM; in data set [2], 79.4 nM; in data set [3], 63.1 nM.
